The values below come from ChEMBL document CHEMBL4033697, “Synthesis of methanesulphonamido-benzimidazole derivatives as gastro-sparing antiinflammatory agents with antioxidant effect” (Bioorg Med Chem Lett, 2017).

Some results are limits rather than exact numbers.

For series [1], the system named is Rattus norvegicus. Description: Anti-inflammatory activity in po dosed rat assessed as reduction in carrageenan-induced paw edema measured after 5 hrs by plethysmographic method. The class given is functional. The method in brief:
(§1)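 Rats; carrageenan in 0.9% saline injected into paw; compound suspended in 0.5% w/v CMC given orally 30 min after carrageenan, three graded doses per compound. Paw volume by plethysmograph before and at intervals after treatment; values at 5 h. % reduction in edema = (1 − Vt/Vc) × 100 versus carrageenan control; ED50 from the three graded doses; one-way ANOVA.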
Background: The carrageenan paw model is a standard test of acute inflammation.

Series [2] is described as follows: Antioxidant activity of the compound in phosphate buffer at pH 6.6 assessed as potassium ferric cyanide ion reducing activity at 1 umol/ml after 20 mins by spectrophotometric method relative to control. The class given is functional. Details: scale not given: the % may be the effect or the level left. The method in brief:
(§2)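 Methanolic sample (1.0–50.0 […], units as printed) mixed with 0.2 M phosphate buffer pH 6.6 and 1% K3Fe(CN)6, 50 °C for 20 min; cooled, 10% TCA added, aliquot diluted with water plus 0.1% FeCl3, 10 min stand. A700 read against a methanol control; triplicate. Reducing power (%) = [(Atest − Acontrol)/Atest] × 100; EC50 derived; ascorbic acid standard.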

Series [3] is described as follows: Antioxidant activity of the compound in phosphate buffer at pH 6.6 assessed as potassium ferric cyanide ion reducing activity at 50 umol/ml after 20 mins by spectrophotometric method relative to control. It counts as functional. Also on record: scale not given: the % may be the effect or the level left. In outline: as §2
Series [4] can be described thus: Antioxidant activity of the compound in phosphate buffer at pH 6.6 assessed as potassium ferric cyanide ion reducing activity at 2.5 umol/ml after 20 mins by spectrophotometric method relative to control. The class given is functional. Also on record: scale not given: the % may be the effect or the level left. In outline:
as §2

The subject of series [5] is Rattus norvegicus. Description: Anti-inflammatory activity in rat assessed as reduction in carrageenan-induced paw edema at 40 mg/kg, po measured after 5 hrs by plethysmographic method relative to control. Details: scale not given: the % may be the effect or the level left. The class given is functional. In outline: as §1
For series [6], the system named is Rattus norvegicus. Description: Ulcerogenicity in rat model of carrageenan-induced paw edema assessed as diameter of lesion in gastric wall at 2.5 mg/kg, po measured after 5 hrs. It counts as toxicity, organism-based. The following applies: in vivo. In outline:
(§3)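 After oral dosing in 0.5% CMC in the carrageenan paw model, rats were killed by cervical dislocation. Stomachs were inflated with 2% formalin, immersed 10 min to fix, and opened along the greater curvature. Longest lesion diameters were summed as a total lesion score (mm) per animal and averaged per group. Rofecoxib served as negative control and indomethacin as positive control.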

The test system of series [7] is Rattus norvegicus. Description: Toxicity in rat model of carrageenan-induced paw edema assessed as behavioral changes at 2.5 to 40 mg/kg, po measured during compound dosing. It counts as organism-based. The following applies: in vivo.
Series [8] can be described thus: Antioxidant activity of the compound in phosphate buffer at pH 6.6 assessed as potassium ferric cyanide ion reducing activity after 20 mins by spectrophotometric method. It counts as functional. In outline:
as §2

The nature of series [9]: Antioxidant activity of the compound in phosphate buffer at pH 6.6 assessed as potassium ferric cyanide ion reducing activity at 25 umol/ml after 20 mins by spectrophotometric method relative to control. It counts as functional. Also on record: scale not given: the % may be the effect or the level left. In outline:
as §2

The test system of series [10] is Rattus norvegicus. Description: Ulcerogenicity in rat model of carrageenan-induced paw edema assessed as diameter of lesion in gastric wall at 40 mg/kg, po measured after 5 hrs. It counts as toxicity, organism-based. The following applies: in vivo. The method in brief:
as §3

In series [11] the test system is Rattus norvegicus. Description: Ulcerogenicity in rat model of carrageenan-induced paw edema assessed as diameter of lesion in gastric wall at 10 mg/kg, po measured after 5 hrs. The class given is toxicity, organism-based. The following applies: in vivo. In outline: as §3
Series [12] can be described thus: Antioxidant activity of the compound in phosphate buffer at pH 6.6 assessed as potassium ferric cyanide ion reducing activity at 10 umol/ml after 20 mins by spectrophotometric method relative to control. It counts as functional. Also on record: scale not given: the % may be the effect or the level left. The method in brief:
as §2

Series [13] deals with Rattus norvegicus. Description: Anti-inflammatory activity in rat assessed as reduction in carrageenan-induced paw edema at 10 mg/kg, po measured after 5 hrs by plethysmographic method relative to control. It counts as functional. Also on record: scale not given: the % may be the effect or the level left. The method in brief: as §1
The nature of series [14]: Antioxidant activity of the compound in phosphate buffer at pH 6.6 assessed as potassium ferric cyanide ion reducing activity at 5 umol/ml after 20 mins by spectrophotometric method relative to control. It counts as functional. Details: scale not given: the % may be the effect or the level left. The method in brief:
as §2

In series [15] the test system is Rattus norvegicus. Description: Anti-inflammatory activity in rat assessed as reduction in carrageenan-induced paw edema at 2.5 mg/kg, po measured after 5 hrs by plethysmographic method relative to control. It counts as functional. Also on record: scale not given: the % may be the effect or the level left. In outline: as §1
For series [16], the system named is Rattus norvegicus. Description: Ulcerogenicity in rat model of carrageenan-induced paw edema assessed as diameter of lesion in gastric wall at 5 mg/kg, po measured after 5 hrs. It counts as toxicity, organism-based. The following applies: in vivo. In outline: as §3
The test system of series [17] is Rattus norvegicus. Description: Anti-inflammatory activity in rat assessed as reduction in carrageenan-induced paw edema at 5 mg/kg, po measured after 5 hrs by plethysmographic method relative to control. The class given is functional. Details: scale not given: the % may be the effect or the level left. In outline: as §1
Series [18] deals with Rattus norvegicus. Description: Ulcerogenicity in rat model of carrageenan-induced paw edema assessed as diameter of lesion in gastric wall at 75 mg/kg, po measured after 5 hrs. It counts as toxicity, organism-based. The following applies: in vivo. The method in brief: as §3
The test system of series [19] is Rattus norvegicus. Description: Anti-inflammatory activity in rat assessed as reduction in carrageenan-induced paw edema at 25 mg/kg, po measured after 5 hrs by plethysmographic method relative to control. Details: scale not given: the % may be the effect or the level left. It counts as functional. In outline:
as §1

The subject of series [20] is Rattus norvegicus. Description: Toxicity in rat model of carrageenan-induced paw edema assessed as behavioral changes at 5 to 75 mg/kg, po measured during compound dosing. The following applies: in vivo. The class given is organism-based.
Series [21] deals with Rattus norvegicus. Description: Ulcerogenicity in rat model of carrageenan-induced paw edema assessed as diameter of lesion in gastric wall at 25 mg/kg, po measured after 5 hrs. The class given is toxicity, organism-based. The following applies: in vivo. In outline:
as §3

Series [22] has as its system Rattus norvegicus. Description: Anti-inflammatory activity in rat assessed as reduction in carrageenan-induced paw edema at 75 mg/kg, po measured after 5 hrs by plethysmographic method relative to control. Also on record: scale not given: the % may be the effect or the level left. The class given is functional. The method in brief:
as §1

Series [23] has as its system Rattus norvegicus. Description: Ulcerogenicity in rat model of carrageenan-induced paw edema assessed as diameter of lesion in gastric wall at 30 mg/kg, po measured after 5 hrs. The class given is toxicity, organism-based. The following applies: in vivo. The method in brief: as §3
The test system of series [24] is Rattus norvegicus. Description: Anti-inflammatory activity in rat assessed as reduction in carrageenan-induced paw edema at 30 mg/kg, po measured after 5 hrs by plethysmographic method relative to control. The class given is functional. Details: scale not given: the % may be the effect or the level left. The method in brief:
as §1

Take `CCCCn1c(CCC)nc2cc(NS(C)(=O)=O)ccc21`: the ED50 (in general, the dose that gives a 50% effect, or the effect in half of the subjects) in the series with Rattus norvegicus [1] is 2.58 mg/kg. The Activity in [2] is 12.2%; in series [3], 73.5%; in series [4], 31.3%; in the series on Rattus norvegicus [5], 92.73%; with Rattus norvegicus [6] it was 0.27 mm; in the series with Rattus norvegicus [7] it was “Non-Toxic”. Besides, the Activity was found to be 70.3% in [9]; 1.1 mm with Rattus norvegicus [10]; 0.51 mm with Rattus norvegicus [11]; 61.8% in [12]; 86.36% in the series with Rattus norvegicus [13]; 59.8% in series [14]. The Activity in the series with Rattus norvegicus [15] turned out to be 43.64%. Besides, in [8], the concentration for a half-maximal effect (EC50) (commonly the concentration that produces a half-maximal response) was found to be 4 mM.

Turning to `COc1ccc2c(c1)c(CC(=O)O)c(C)n2C(=O)c1ccc(Cl)cc1` [INDOMETHACIN], the ED50 in the series on Rattus norvegicus [1] came out at 2.2 mg/kg. In addition, the Activity turned out to be 19.4 mm in the series on Rattus norvegicus [11] and 75% in the series with Rattus norvegicus [13].

Turning to `CCCCCn1c(CCC)nc2cc(NS(C)(=O)=O)ccc21`, the ED50 in the series on Rattus norvegicus [1] was 2.55 mg/kg. The Activity in series [2] was 15.4%; in [3], 79.1%; in series [4], 32.7%; in the series with Rattus norvegicus [5] it was 95.64%; in the series with Rattus norvegicus [6] it was 0.25 mm; in the series with Rattus norvegicus [7], “Non-Toxic”. The Activity in series [9] was 72.8%; with Rattus norvegicus [10] it was 1.01 mm; in the series with Rattus norvegicus [11], 0.5 mm; in series [12], 66.5%; in the series on Rattus norvegicus [13], 86.36%; in [14], 58%. Moreover, in the series with Rattus norvegicus [15], the Activity was determined as 48.18%. The EC50 in series [8] is 3.7 mM.

As for `CCCCCCn1c(CCC)nc2cc([N+](=O)[O-])ccc21`, the ED50 in the series on Rattus norvegicus [1] turned out to be 3.97 mg/kg. The Activity in series [2] was 0.9%; with Rattus norvegicus [16], 0.22 mm; in [3] it was 45.9%; in [4], 2.8%; with Rattus norvegicus [17], 51.87%; in [9] it was 30.1%. Moreover, the Activity in the series on Rattus norvegicus [18] is 1.26 mm; with Rattus norvegicus [19] it was 61.26%; in the series with Rattus norvegicus [20], “Non-Toxic”; in the series with Rattus norvegicus [21], 0.54 mm; in the series on Rattus norvegicus [22], 78.25%; in [12], 17.9%. The Activity in [14] was determined as 6.8%. Moreover, in series [8], the half-maximal effective concentration (EC50) is > 50 mM.

For `CCCCCCn1c(CCC)nc2cc(NS(C)(=O)=O)ccc21`, the ED50 in the series on Rattus norvegicus [1] worked out at 2.45 mg/kg. Also, the Activity was 10.6% in [2]; 75.4% in series [3]; 29.2% in series [4]; 97.62% in the series on Rattus norvegicus [5]; 0.2 mm in the series with Rattus norvegicus [6]; “Non-Toxic” in the series with Rattus norvegicus [7]. The Activity stood at 69.6% in [9]; 1.02 mm with Rattus norvegicus [10]; 0.69 mm in the series with Rattus norvegicus [11]; 66.5% in series [12]; 86.36% in the series with Rattus norvegicus [13]; 49.7% in [14]. Besides, the Activity in the series on Rattus norvegicus [15] is 50.18%. For the same molecule, the half-maximal effective concentration (EC50) in series [8] was 5.1 mM.

`CCCCn1c(CCC)nc2cc([N+](=O)[O-])ccc21`: the ED50 in the series with Rattus norvegicus [1] worked out at 4.79 mg/kg. In addition, the Activity came out at 0.6% in [2]; 0.35 mm in the series on Rattus norvegicus [16]; 45.4% in series [3]; 2.5% in series [4]; 29.55% in the series with Rattus norvegicus [17]; 29.2% in [9]. Besides, the Activity with Rattus norvegicus [18] is 1.04 mm; in the series with Rattus norvegicus [19], 47.73%; in the series with Rattus norvegicus [20] it was “Non-Toxic”; in the series with Rattus norvegicus [21], 0.7 mm; in the series with Rattus norvegicus [22] it was 52.27%; in series [12], 16.8%. Besides, the Activity in series [14] is 6.8%. For the same molecule, the concentration giving a half-maximal response (EC50) in [8] was > 50 mM.

In the case of `CS(=O)(=O)c1ccc(C2=C(c3ccccc3)C(=O)OC2)cc1` [ROFECOXIB], the Activity in the series with Rattus norvegicus [23] is 2.92 mm; in the series on Rattus norvegicus [24] it was 78.95%.
